The text below walks through data of ChEMBL document CHEMBL2346548, “Design, synthesis, and structure-activity relationship studies of tryptanthrins as antitubercular agents” (J Nat Prod, 2013).

A short description of data set [1]: Permeability across basolateral to apical side in human Caco2 cells incubated for 1 hr at 37 degC by HPLC-MS/MS method. The format is ADME, cell-based. Conditions: Caco-2. For orientation: Caco-2 cells form a polarised layer with tight junctions and transporters.
Data set [2] has as its system Mycobacterium tuberculosis. As to the kind of experiment: Antitubercular activity against Mycobacterium tuberculosis H37Rv incubated at 37 degC for 14 days in presence of 40% human serum by microplate alamar blue assay. In kind it is functional. Conditions: 336 h. A digest of the protocol:
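This is the MABA run in 7H9 broth containing 40% human serum. Compounds were 2-fold serially diluted, and wells were inoculated with H37Rv at 2 × 10⁵ CFU/mL. Incubation was at 37 °C for 14 days, then Alamar Blue was added. MIC was the lowest concentration preventing the blue-to-pink colour change.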
A general note: Resazurin is reduced to fluorescent resorufin, in cell work by metabolically active cells.

The nature of data set [3]: Solubility in simulated intestinal fluid at pH 7.6 by HPLC method. The format is physicochemical. A digest of the protocol:
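Simulated intestinal fluid medium; each analogue 200 μM final in 2% DMSO, shaken 24 h at room temperature, then HPLC with photodiode array read at 230 nm; duplicate, means given.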

The test system of data set [4] is Mycobacterium tuberculosis. The data set is described as follows: Antitubercular activity against non-replicating Mycobacterium tuberculosis H37Rv incubated for 10 days by LORA method. In kind it is functional. Conditions: 240 h. The method in brief: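 H37Rv carrying pFCA-luxAB was adapted to low oxygen by gradual self-depletion in a sealed, slowly stirred flask. It was then exposed to compounds for 10 days under anaerobic conditions. Cultures recovered for 28 h in ambient oxygen before n-decanal substrate was added and luminescence read. MIC was the lowest concentration giving a 90% reduction in luminescence versus untreated controls.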

Data set [5] can be described thus: Efflux ratio in human Caco2 cells incubated for 1 hr at 37 degC by HPLC-MS/MS method. The format is ADME, cell-based. Conditions: Caco-2.
A short description of data set [6]: Solubility in simulated gastric fluid at pH 1.5 by HPLC method. The format is physicochemical. A digest of the protocol: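 Compound at 200 μM final in 2% DMSO in simulated gastric fluid, shaken 24 h at room temperature; HPLC-photodiode array detection at 230 nm; duplicate means.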
The next data set deals with Vero. The data set is described as follows: Cytotoxicity against african green monkey Vero cells. In kind it is cell-based, Chlorocebus sabaeus. Conditions: Chlorocebus sabaeus, Vero; read-out: IC50.
Data set [7] in a line: Aqueous solubility in PBS buffer at pH 7.4 by HPLC method. In kind it is physicochemical. Conditions: PBS buffer, read-out: solubility. A digest of the protocol: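 Compound at 200 μM final in 2% DMSO in PBS pH 7.4, shaken 24 h at room temperature; quantified by HPLC with photodiode array detection at 230 nm; duplicate, mean reported.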
Data set [8] can be described thus: Metabolic stability in human liver microsomes assessed as parent compound remaining at 1 uM incubated for 1 hr by HPLC-MS/MS method. The format is ADME, Microsome. Conditions: read-out: Stability. A digest of the protocol: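 Pooled mixed-gender human liver microsomes (0.3 mg/mL protein), 1 μM compound with NADP-regenerating system in phosphate buffer pH 7.4, 1 h at 37 °C; parent measured at start and end by HPLC-MS/MS; duplicate means.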
(In general: Microsomes from liver hold many membrane-bound enzymes, among them those of drug oxidation.)

The test system of data set [9] is Mycobacterium tuberculosis. The data set is described as follows: Antitubercular activity against Mycobacterium tuberculosis H37Rv incubated at 37 degC for 7 days by microplate alamar blue assay. In kind it is functional. Conditions: for MIC: Mycobacterium tuberculosis, H37Rv, 168 h. The method in brief: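 Mtb H37Rv was grown in 7H9 broth with glycerol, Casitone, 10% OADC and 0.05% Tween 80 to OD600 0.4. Compounds were 2-fold serially diluted from DMSO stocks in 7H9, and wells were inoculated at 2 × 10⁵ CFU/mL. After 7 days at 37 °C, Alamar Blue was added and read after a further 24 h. MIC was the lowest concentration preventing the blue-to-pink change.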

A short description of data set [10]: Permeability across apical to basolateral side in human Caco2 cells incubated for 1 hr at 37 degC by HPLC-MS/MS method. The format is ADME, cell-based. Conditions: Caco-2. A digest of the protocol:
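TC7 (Caco-2 subclone) monolayer; 10 μM compound in 1% DMSO in HBSS-MES pH 6.5 on apical donor side, basolateral receiver pH 7.4; shaken 1 h at 37 °C; receiver sampled, HPLC-MS/MS; duplicate means.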

A further data set has as its target CYP3A4 (Homo sapiens, UniProt P08684). The data set is described as follows: Inhibition of human recombinant CYP3A4 at 10 uM incubated for 30 mins at 37 degC using 7-benzyloxy-4-(trifluoromethyl)coumarin substrate. In kind it is ADME. Conditions: recombinant CYP3A4, probe 7-benzyloxy-4-(trifluoromethyl)coumarin.
Another data set has as its target CYP2C19 (Homo sapiens, UniProt P33261). The data set is described as follows: Inhibition of human recombinant CYP2C19 at 10 uM incubated for 60 mins at 37 degC using 3-cyano-7-ethoxycoumarin substrate. Conditions: recombinant CYP2C19, probe 3-cyano-7-ethoxycoumarin. In kind it is ADME.
The target of the next data set is CYP2C9 (Homo sapiens, UniProt P11712). The data set is described as follows: Inhibition of human recombinant CYP2C9 at 10 uM incubated for 80 mins at 37 degC using 7-methoxy-4-trifluoromethylcoumarin substrate. In kind it is ADME. Conditions: recombinant CYP2C9, probe 7-methoxy-4-trifluoromethylcoumarin.
Chain of CYP2C9 (P11712 whole entry): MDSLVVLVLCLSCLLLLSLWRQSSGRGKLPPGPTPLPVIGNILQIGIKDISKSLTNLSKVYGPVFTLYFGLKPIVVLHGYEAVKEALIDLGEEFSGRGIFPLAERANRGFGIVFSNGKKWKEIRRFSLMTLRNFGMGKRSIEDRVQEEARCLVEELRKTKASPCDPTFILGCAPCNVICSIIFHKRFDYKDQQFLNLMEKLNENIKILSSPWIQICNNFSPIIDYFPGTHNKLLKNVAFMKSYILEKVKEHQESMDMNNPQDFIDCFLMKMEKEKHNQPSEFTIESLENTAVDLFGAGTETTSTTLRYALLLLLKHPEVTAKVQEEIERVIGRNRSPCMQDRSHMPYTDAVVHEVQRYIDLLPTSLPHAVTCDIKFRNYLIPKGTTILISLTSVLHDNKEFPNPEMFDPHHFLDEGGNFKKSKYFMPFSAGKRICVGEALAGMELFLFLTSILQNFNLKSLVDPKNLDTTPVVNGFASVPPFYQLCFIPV
Data set [11] in a line: Distribution coefficient, log D of the compound between n-octanol and PBS buffer at pH 7.4 incubated for 1 hr by shake flask method. In kind it is physicochemical. The method in brief: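 Partition between n-octanol and PBS pH 7.4 after 1 h shaking at room temperature; phases analysed by HPLC with photodiode detection; logD = log10 of organic/aqueous amount.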
Data set [12] can be described thus: Protein binding in human plasma at 10 uM incubated for 8 hrs at 37 degC by equilibrium dialysis method. In kind it is ADME, cell-free. Conditions: read-out: PPB (converted). A digest of the protocol:
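Equilibrium dialysis: 10 μM compound in 1% DMSO in human plasma vs 0.05 M phosphate buffer pH 7.5 across 12–14 K cutoff membrane, at least 8 h at 37 °C; HPLC-photodiode detection at 230 nm; duplicate means.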

In brackets after ≈: the same amount, converted by molar mass. Bounds are passed on as bounds.

Chain of CYP3A4 (P08684 whole entry): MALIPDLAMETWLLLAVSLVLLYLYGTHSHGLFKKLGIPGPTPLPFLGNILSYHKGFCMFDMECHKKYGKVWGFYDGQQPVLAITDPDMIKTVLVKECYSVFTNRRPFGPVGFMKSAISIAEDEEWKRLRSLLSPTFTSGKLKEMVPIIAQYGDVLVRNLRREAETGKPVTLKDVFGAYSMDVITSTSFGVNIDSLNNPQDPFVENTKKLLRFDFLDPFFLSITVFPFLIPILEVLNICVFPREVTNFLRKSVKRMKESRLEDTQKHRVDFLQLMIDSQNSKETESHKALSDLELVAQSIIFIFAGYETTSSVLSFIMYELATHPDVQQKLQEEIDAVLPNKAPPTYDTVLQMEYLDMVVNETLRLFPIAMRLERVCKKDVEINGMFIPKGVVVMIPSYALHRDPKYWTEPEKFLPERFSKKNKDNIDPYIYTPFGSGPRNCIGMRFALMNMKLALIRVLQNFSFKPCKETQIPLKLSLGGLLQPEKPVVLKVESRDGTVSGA
Chain of CYP2C19 (P33261 whole entry): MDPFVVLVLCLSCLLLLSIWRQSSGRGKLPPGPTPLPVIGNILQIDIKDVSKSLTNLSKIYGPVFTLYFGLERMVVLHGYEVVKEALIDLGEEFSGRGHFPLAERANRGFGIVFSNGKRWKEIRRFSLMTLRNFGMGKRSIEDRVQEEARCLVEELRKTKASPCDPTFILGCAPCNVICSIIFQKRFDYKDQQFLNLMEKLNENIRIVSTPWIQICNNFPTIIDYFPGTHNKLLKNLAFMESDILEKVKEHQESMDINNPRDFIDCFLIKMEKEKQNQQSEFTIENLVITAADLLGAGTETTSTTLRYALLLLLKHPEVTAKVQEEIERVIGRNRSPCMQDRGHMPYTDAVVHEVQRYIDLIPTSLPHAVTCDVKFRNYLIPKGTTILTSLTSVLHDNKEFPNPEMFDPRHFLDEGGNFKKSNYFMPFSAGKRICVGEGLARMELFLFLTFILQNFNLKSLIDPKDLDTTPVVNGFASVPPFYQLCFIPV

For orientation: Papp B→A means the apparent permeability from the basolateral to the apical side of a cell layer. As usually defined, the MIC is the lowest concentration that inhibits growth of the organism. In general, solubility refers to the concentration that dissolves in the medium under given conditions. Broadly, the MIC90 is an inhibitory concentration at the 90% level, which refers to growth in some studies and to a panel of isolates in others. As a reminder, the efflux ratio is the permeability from basolateral to apical divided by that in the opposite direction, in the common usage. For orientation: IC50 means the point on the concentration scale where inhibition reaches its midpoint. For orientation: Papp A→B means the apparent permeability from the apical to the basolateral side of a cell layer. `O=C1c2cc(Cl)ccc2-n2c1nc1cc(F)ccc1c2=O`: in [1], the Papp B→A at 1 h was determined as 12.7 ×10⁻⁶ cm/s. Also, the MIC in data set [2] came out at 0.5 µg/mL; in data set [9] it was 0.5 µg/mL (≈ 1.66 µM). The solubility in [3] was 10.3 µM (≈ 3.1 µg/mL); in data set [6] it was 2.5 µM (≈ 0.752 µg/mL); in data set [7], 1.1 µM (≈ 0.331 µg/mL). Besides, the MIC90 in [4] is > 50 µg/mL. Besides, the efflux ratio at 1 h in data set [5] was > 1. For the same compound, the IC50 in the data set with Vero was > 50 µg/mL. In addition, the remaining at 1 h, 1 µM in [8] was determined as 91%. In data set [9], the MBC90 is 0.25 µg/mL (≈ 0.831 µM). In addition, in [10], the Papp A→B at 1 h turned out to be 28.5 ×10⁻⁶ cm/s.

The inhibition is the relative decrease from the control value, in per cent. By logD is commonly meant lipophilicity at a set pH, counting ionised and neutral species. Turning to `O=C1c2cc(Cl)ccc2-n2c1nc1ncccc1c2=O`, on CYP3A4, the inhibition at 0.5 h, 10 µM is 62%. The compound also registered a Papp B→A at 1 h in data set [1] of 44 ×10⁻⁶ cm/s. Besides, the inhibition at 1 h, 10 µM on CYP2C19 was 67%. For the same compound, the inhibition at 80 min, 10 µM at CYP2C9 is 54%. For the same compound, the results for the minimal inhibitory concentration (MIC) in [2] and in [9] were 0.125 µg/mL and 0.125 µg/mL (≈ 0.441 µM), respectively. In data set [11], this compound came in with a logD at 1 h of 1.77. For the same compound, the solubility is 18.9 µM (≈ 5.36 µg/mL) in data set [3], 6 µM (≈ 1.7 µg/mL) in data set [6] and 8 µM (≈ 2.27 µg/mL) in data set [7]. Further, the MIC90 in data set [4] was 1.4 µg/mL (≈ 4.94 µM). Further, the efflux ratio at 1 h in data set [5] is > 1. Moreover, the IC50 with Vero stood at 5.4 µg/mL (≈ 19 µM). Further, the remaining at 1 h, 1 µM in data set [8] stood at 96%. In data set [9], this compound returned an MBC90 of 0.25 µg/mL (≈ 0.881 µM). This compound registered a Papp A→B at 1 h in [10] of 73.8 ×10⁻⁶ cm/s. In addition, the fraction unbound at 8 h, 10 µM in [12] was 0.051.

As to `O=C1c2cc(Br)ccc2-n2c1nc1ccccc1c2=O`, in data set [1], the Papp B→A at 1 h was found to be 7.6 ×10⁻⁶ cm/s. Also, the MIC in [2] amounted to 0.5 µg/mL; in data set [9], 0.125 µg/mL (≈ 0.382 µM). Moreover, the solubility was 92.9 µM (≈ 30.4 µg/mL) in [3], 2.3 µM (≈ 0.752 µg/mL) in data set [6] and 2.6 µM (≈ 0.851 µg/mL) in [7]. In addition, the MIC90 in data set [4] was > 50 µg/mL. In addition, in data set [5], the efflux ratio at 1 h is > 1. Further, in the data set on Vero, the IC50 was 35 µg/mL (≈ 107 µM). Also, the remaining at 1 h, 1 µM in data set [8] was found to be 59%. In addition, the Papp A→B at 1 h in data set [10] amounted to 23.8 ×10⁻⁶ cm/s.

Regarding `O=C1c2ccccc2-n2c1nc1ccc(Br)cc1c2=O`, the inhibition at 0.5 h, 10 µM at CYP3A4 worked out at 10%. The inhibition at 1 h, 10 µM at CYP2C19 amounted to 10%. Also, the inhibition at 80 min, 10 µM on CYP2C9 is 20%. Further, the MIC in [2] came out at 0.5 µg/mL. Moreover, the logD at 1 h in [11] stood at 1.69. Moreover, in [3], the solubility is 49.4 µM (≈ 16.2 µg/mL). For the same compound, the MIC90 in [4] is > 50 µg/mL. Besides, the IC50 in the data set on Vero was > 50 µg/mL. Besides, in [9], the MBC90 amounted to 0.5 µg/mL (≈ 1.53 µM) and the MIC is 0.25 µg/mL (≈ 0.764 µM).

`O=C1c2cc(Br)ccc2-n2c1nc1ccncc1c2=O`: on CYP3A4, the inhibition at 0.5 h, 10 µM was 14%. Further, on CYP2C19, the inhibition at 1 h, 10 µM was found to be 16%. For the same compound, the inhibition at 80 min, 10 µM at CYP2C9 turned out to be 10%. In addition, the MIC in data set [2] was 0.5 µg/mL; in [9] it was 1 µg/mL (≈ 3.05 µM). This compound also returned a logD at 1 h in [11] of 1.6. For the same compound, the values for the solubility in data set [3], in data set [6] and in [7] were 34.4 µM (≈ 11.3 µg/mL), 45 µM (≈ 14.8 µg/mL) and 35.4 µM (≈ 11.6 µg/mL), respectively. Moreover, the MIC90 in [4] is > 50 µg/mL. Further, in the data set on Vero, the IC50 was > 50 µg/mL. Moreover, the remaining at 1 h, 1 µM in [8] was determined as 96%. Besides, the MBC90 in data set [9] was found to be 0.25 µg/mL (≈ 0.762 µM).

As to `O=C1c2cc([N+](=O)[O-])ccc2-n2c1nc1ccccc1c2=O`, the MIC in data set [2] worked out at 0.5 µg/mL; in [9], 0.032 µg/mL (≈ 0.109 µM). For the same compound, the values for the solubility in data set [3], in data set [6] and in [7] were 152 µM (≈ 44.5 µg/mL), 5.1 µM (≈ 1.5 µg/mL) and 64.3 µM (≈ 18.9 µg/mL), respectively. In addition, the MIC90 in data set [4] was 2.4 µg/mL (≈ 8.18 µM). Moreover, the IC50 in the data set with Vero was found to be 28 µg/mL (≈ 95.5 µM). For the same compound, the remaining at 1 h, 1 µM in [8] came to 33%. In data set [9], the MBC90 is 0.25 µg/mL (≈ 0.853 µM). The fraction unbound at 8 h, 10 µM in data set [12] is 0.031.
